In data set [1] the test system is K562. Briefly: Antiproliferative activity against human K562 cells at 10 to 100 uM after 24 to 72 hrs. The class given is functional, cell-based. Summed up:
(§1)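 K-562 (chronic myeloid leukemia) and U-937 (histiocytic lymphoma) cells were exposed to the indicated compound concentrations. Proliferation and viability were scored separately at 24, 48 and 72 h. Data are mean ± SD of three independent cultures.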

The test system of data set [2] is U-937. Description: Antiproliferative activity against human U937 cells at 10 to 100 uM after 24 to 72 hrs. The format is functional, cell-based. Summed up: as §1
For data set [3], the target named is T1, Histone deacetylase (Homo sapiens) (UniProt Q13547+O15379+Q9UBN7+Q92769+Q9UQL6+Q8WUI4+Q9BY41+Q96DB2+P56524+Q9UKV0+Q969S8). Description: Inhibition of HDAC in human K562 cells nuclear extracts at 100 uM. The class given is cell-free. The procedure, abridged: (§2)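 Total HDAC activity was measured in vitro on K-562 nuclear extracts with compound at 100 µM. Values are the mean percent change from two independent experiments.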

For another data set, the system named is PBMC. Briefly: Cytotoxicity against human PBMC assessed as reduction in cell viability at 10 to 100 uM after 24 to 48 hrs.
Data set [4] deals with U-937. Description: Antiproliferative activity against human U937 cells at 10 to 100 uM after 24 to 48 hrs. The class given is functional, cell-based. Summed up:
as §1

Data set [5] has as its system U-937. Description: Antiproliferative activity against human U937 cells at 10 to 100 uM after 72 hrs. The format is functional, cell-based. Summed up:
as §1

The subject of data set [6] is K562. Briefly: Cytotoxicity against human K562 cells assessed as reduction in cell viability at 10 to 100 uM after 24 to 72 hrs. The format is functional, cell-based. Summed up: as §1
Data set [7] deals with U-937. Briefly: Cytotoxicity against human U937 cells assessed as reduction in cell viability at 10 to 100 uM after 24 to 72 hrs. The class given is functional, cell-based. The procedure, abridged:
as §1

The target in data set [8] is T1, Histone deacetylase (Homo sapiens). Briefly: Increase in HDAC activity in human K562 cells nuclear extracts at 100 uM. The class given is cell-based. The procedure, abridged:
as §2

The target in the next data set is T2, Histone deacetylase 8 (Homo sapiens, UniProt Q9BY41).
T2 sequence (Q9BY41 whole entry): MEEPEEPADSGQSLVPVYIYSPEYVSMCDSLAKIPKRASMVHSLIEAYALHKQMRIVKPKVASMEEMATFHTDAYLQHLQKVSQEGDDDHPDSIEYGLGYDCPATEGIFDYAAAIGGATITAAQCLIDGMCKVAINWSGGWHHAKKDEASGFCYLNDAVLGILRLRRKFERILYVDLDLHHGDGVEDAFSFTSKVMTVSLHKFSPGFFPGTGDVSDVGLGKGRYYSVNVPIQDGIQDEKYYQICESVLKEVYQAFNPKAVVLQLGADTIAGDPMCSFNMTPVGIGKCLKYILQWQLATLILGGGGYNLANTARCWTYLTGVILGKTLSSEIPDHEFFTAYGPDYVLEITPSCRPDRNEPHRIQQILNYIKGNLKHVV
Briefly: Inhibition of HDAC8 (unknown origin). The procedure, abridged: (§3)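 Activity of individual HDAC isoenzymes (classes I, IIb and IV) was measured in vitro with compound. IC50 values come from two independent experiments.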

The target of another data set is T3, Histone deacetylase 11 (Homo sapiens, UniProt Q96DB2).
T3 sequence (Q96DB2 whole entry): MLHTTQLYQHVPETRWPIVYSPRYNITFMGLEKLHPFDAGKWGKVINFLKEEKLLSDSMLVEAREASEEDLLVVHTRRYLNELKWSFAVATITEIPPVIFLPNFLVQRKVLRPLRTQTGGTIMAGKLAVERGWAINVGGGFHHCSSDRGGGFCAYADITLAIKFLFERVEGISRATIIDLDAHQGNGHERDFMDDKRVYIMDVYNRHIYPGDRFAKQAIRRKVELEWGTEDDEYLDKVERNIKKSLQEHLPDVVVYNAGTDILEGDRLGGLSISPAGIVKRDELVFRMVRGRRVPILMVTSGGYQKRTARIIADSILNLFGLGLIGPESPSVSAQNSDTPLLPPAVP
Briefly: Inhibition of HDAC11 (unknown origin). The procedure, abridged: as §3

Data set [9] has as its target T4, Protein deacetylase HDAC6 (Homo sapiens, UniProt Q9UBN7).
T4 sequence (Q9UBN7 whole entry): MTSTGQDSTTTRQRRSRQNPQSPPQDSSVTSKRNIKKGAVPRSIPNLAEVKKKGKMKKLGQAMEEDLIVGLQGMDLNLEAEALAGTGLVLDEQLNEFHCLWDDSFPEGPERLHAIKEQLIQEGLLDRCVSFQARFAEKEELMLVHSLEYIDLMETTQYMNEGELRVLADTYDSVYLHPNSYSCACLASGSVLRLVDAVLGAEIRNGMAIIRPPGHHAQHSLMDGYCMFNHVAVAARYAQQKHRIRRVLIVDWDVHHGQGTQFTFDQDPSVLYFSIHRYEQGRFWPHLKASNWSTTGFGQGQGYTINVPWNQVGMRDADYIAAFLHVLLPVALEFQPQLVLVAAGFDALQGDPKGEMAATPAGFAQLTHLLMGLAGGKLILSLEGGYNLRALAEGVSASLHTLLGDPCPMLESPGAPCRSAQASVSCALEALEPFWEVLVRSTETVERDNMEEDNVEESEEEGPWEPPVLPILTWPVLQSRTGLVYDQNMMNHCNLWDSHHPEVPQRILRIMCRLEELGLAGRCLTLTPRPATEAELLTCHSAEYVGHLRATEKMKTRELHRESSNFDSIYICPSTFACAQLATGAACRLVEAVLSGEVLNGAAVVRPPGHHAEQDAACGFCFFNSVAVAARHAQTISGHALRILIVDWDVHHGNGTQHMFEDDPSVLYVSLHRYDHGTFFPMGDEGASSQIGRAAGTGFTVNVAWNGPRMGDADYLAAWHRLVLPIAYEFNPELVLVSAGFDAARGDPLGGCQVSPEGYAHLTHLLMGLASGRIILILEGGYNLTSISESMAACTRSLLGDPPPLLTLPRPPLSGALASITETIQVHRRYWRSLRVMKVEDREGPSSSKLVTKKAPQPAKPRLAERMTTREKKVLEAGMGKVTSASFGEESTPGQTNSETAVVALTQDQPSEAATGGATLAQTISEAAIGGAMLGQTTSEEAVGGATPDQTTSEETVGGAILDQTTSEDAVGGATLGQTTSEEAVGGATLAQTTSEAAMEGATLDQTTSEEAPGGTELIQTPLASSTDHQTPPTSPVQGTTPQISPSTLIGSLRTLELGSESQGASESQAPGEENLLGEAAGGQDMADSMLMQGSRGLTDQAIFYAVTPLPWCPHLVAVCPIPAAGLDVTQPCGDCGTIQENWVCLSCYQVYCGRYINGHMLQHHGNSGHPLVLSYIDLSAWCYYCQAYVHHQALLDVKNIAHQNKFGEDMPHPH
Description: Inhibition of HDAC6 (unknown origin). Summed up: as §3

A further data set deals with Histone deacetylase 2 (Homo sapiens, UniProt Q92769). Description: Inhibition of HDAC2 (unknown origin). Summed up: as §3
For a further data set, the target named is Histone deacetylase 1 (Homo sapiens, UniProt Q13547). Briefly: Inhibition of HDAC1 (unknown origin). The procedure, abridged: as §3
The next data set has as its target Histone deacetylase 3 (Homo sapiens, UniProt O15379). Description: Inhibition of HDAC3 (unknown origin). The procedure, abridged: as §3
The target of data set [10] is T5, Polyamine deacetylase HDAC10 (Homo sapiens, UniProt Q969S8).
T5 sequence (Q969S8 whole entry): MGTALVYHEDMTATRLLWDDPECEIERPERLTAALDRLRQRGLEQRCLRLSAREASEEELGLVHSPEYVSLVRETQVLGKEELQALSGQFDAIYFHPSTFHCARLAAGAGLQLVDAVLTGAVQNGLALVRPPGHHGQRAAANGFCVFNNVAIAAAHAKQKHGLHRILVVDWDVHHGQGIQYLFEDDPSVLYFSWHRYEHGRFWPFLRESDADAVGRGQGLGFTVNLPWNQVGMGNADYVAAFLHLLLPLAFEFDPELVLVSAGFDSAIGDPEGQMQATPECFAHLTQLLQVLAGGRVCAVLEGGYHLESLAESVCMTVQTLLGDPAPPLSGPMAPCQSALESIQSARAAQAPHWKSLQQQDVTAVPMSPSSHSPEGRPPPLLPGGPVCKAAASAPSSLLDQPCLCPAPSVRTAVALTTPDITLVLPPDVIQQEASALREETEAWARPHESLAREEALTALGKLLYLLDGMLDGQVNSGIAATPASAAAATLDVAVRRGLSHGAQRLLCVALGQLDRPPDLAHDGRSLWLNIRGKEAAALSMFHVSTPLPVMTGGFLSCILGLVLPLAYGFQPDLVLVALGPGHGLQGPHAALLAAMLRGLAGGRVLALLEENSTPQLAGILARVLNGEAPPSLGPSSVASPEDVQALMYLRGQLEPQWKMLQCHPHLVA
Description: Inhibition of HDAC10 (unknown origin). Summed up:
as §3

Structures are written as SMILES. pIC50: −log10 of the molar value. Calls of active or inactive are those of the source. The rule behind the calls is not given here.

The term inhibition denotes the share of the control response that was lost under treatment. A word on the pIC50: it is the negative decadic logarithm of the IC50, by convention in mol/L. Low readings indicate a high IC50, high ones a low IC50.

Chain of Histone deacetylase 1 (Q13547 whole entry): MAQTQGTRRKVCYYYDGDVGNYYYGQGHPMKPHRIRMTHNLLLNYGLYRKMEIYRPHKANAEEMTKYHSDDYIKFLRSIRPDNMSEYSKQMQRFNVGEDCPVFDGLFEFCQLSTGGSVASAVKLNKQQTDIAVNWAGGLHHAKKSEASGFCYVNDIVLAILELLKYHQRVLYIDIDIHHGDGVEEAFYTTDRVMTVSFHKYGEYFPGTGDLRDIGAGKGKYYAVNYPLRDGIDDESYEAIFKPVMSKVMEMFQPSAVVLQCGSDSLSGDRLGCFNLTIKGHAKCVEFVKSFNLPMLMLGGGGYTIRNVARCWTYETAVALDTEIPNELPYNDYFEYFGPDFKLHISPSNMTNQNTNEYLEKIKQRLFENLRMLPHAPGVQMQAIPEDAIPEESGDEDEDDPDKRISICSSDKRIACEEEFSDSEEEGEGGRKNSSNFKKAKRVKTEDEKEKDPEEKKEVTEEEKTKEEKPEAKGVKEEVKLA
Chain of Histone deacetylase 3 (O15379 whole entry): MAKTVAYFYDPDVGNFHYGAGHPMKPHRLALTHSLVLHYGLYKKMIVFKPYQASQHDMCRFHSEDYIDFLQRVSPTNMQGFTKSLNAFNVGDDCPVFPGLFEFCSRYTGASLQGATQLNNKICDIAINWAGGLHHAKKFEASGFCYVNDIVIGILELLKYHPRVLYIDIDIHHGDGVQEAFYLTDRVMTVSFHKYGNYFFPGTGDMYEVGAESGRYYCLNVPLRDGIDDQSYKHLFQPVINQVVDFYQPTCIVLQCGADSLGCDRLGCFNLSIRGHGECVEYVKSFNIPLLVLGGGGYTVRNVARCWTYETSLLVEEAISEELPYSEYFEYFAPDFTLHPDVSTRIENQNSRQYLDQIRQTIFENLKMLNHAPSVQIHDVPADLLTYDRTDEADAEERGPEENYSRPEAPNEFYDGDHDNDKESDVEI
Chain of Histone deacetylase 2 (Q92769 whole entry): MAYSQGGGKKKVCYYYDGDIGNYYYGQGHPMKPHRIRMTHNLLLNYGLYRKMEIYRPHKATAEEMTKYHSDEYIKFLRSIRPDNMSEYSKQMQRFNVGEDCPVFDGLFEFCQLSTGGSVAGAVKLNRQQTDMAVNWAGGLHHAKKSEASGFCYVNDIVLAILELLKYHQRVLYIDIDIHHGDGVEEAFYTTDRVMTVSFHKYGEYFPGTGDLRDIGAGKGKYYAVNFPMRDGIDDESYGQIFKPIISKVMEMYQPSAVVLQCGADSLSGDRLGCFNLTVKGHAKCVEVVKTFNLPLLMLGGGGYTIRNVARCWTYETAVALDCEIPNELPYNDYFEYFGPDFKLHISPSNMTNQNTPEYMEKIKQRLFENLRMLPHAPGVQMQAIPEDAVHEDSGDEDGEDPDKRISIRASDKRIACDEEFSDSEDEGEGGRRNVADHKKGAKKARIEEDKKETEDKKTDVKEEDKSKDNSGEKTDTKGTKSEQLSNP

In the case of `COc1ccc(/C=C/C=C/C(=O)c2cc3ccc(OC)cc3oc2=O)cc1`, the inhibition entry in the data set with K562 [1] and in the data set with U-937 [2] was “Active” throughout. For the same molecule, the inhibition in [3] is 30%. In addition, the Activity entry with PBMC is “Non-toxic”.

Take `O=C(/C=C/c1ccccc1)c1cc2ccccc2oc1=O`: the inhibition in data set [3] is below 10%.

For `COc1ccc2cc(C(C)=O)c(=O)oc2c1`, the inhibition result in the data set on U-937 [4] and in the data set on K562 [1] was “inactive” each time. In addition, the inhibition in data set [3] worked out at 20%. For the same molecule, in the data set on U-937 [5], the inhibition entry is “Active”. In the data set on PBMC, the Activity result is reported as “Non-toxic”. In addition, the result in the data set on K562 [6] was inactive.

In the case of `COc1ccc2cc(C(=O)/C=C/c3ccc(OC)c(OC)c3)c(=O)oc2c1`, the inhibition in data set [3] is below 10%.

With `COc1ccc(/C=C/C(=O)c2cc(=O)oc3cc(OC)ccc23)cc1`, the inhibition result in the data set on K562 [1], in the data set on U-937 [2] and in the data set with U-937 [7] was “Active” throughout. Further, the inhibition in [3] stood at 20%. In the data set on PBMC, the Activity result is “Non-toxic”.

In the case of `O=C(/C=C/C=C/c1ccccc1)c1cc2ccccc2oc1=O`, the inhibition in data set [3] was below 10%.

Consider `COc1ccc(/C=C/C=O)cc1OC` [3,4-DIMETHOXY CINNAMALDEHYDE], for which the values for the Activity (in data set [8]; with PBMC) were 80% and “Non-toxic”, respectively. The inhibition result in the data set on U-937 [4] and in the data set on K562 [1] was “inactive” each time. In the data set with U-937 [5], the inhibition result was “Active”. For the same molecule, the outcome with K562 [6] was inactive.

In data set [3], `COc1ccc(/C=C/C(=O)c2cc3ccc(OC)cc3oc2=O)cc1` gave an inhibition below 10%.

As for `COc1ccc2cc(C(=O)/C=C/C=C/c3ccc(OC)c(OC)c3)c(=O)oc2c1`, the pIC50 at Histone deacetylase 8 is 4.55; against Histone deacetylase 11, 4.13; in data set [9] it was 4.49; against Histone deacetylase 2, 4.48; against Histone deacetylase 1, 4.23; against Histone deacetylase 3 it was 4.92. Also, in data set [10], the pIC50 is 4.07. For the same molecule, the inhibition result in the data set with K562 [1] and with U-937 [2] was “Active” in each case. Further, the inhibition in data set [3] worked out at 50%. Besides, the Activity entry in the data set with PBMC was “Non-toxic”.

Molecule `COc1ccc2cc(C(=O)/C=C/C=C/c3ccc(O)c(OC)c3)c(=O)oc2c1` yielded an inhibition in data set [3] below 10%.
